Screening data from PubChem.
Shown are actives, neighbours in structure and some others; about 3.5% of the full set was active somewhere.
RGS4 block = inhibitors of human RGS4 | 310,000 compounds, 0.45% hits | HEK293 M3R/RGS4 inducible, Fluo-4 calcium flux; active compounds read high; triggered by carbachol at its EC20 | P49798 | B-score at 10 µM;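 active = B-score, a plate-corrected calcium signal, over three deviations above library mean, with baseline fluorescence within five deviations of library mean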;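 also: RGS4 expression induced by doxycycline in cells with stable M3 receptor; B-score is computed from the integrated fluorescence ratio over baseline after carbachol; higher B-score means a larger calcium signal and so more RGS4 inhibition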
Target sequence (P49798 whole entry, looked up): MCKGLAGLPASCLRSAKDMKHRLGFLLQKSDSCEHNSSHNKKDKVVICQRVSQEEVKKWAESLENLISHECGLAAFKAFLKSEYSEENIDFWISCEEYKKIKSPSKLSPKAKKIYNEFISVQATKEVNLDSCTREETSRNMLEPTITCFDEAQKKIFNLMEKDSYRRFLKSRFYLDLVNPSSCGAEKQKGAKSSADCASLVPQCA
MrgX1 ag = human MrgX1 receptor agonism, primary screen; Q96LB2; MrgX1-HEK293 cells, Fluo-4 calcium fluorescence, agonist mode; active compounds read high; B-score at 10 µM; 310,000 compounds, 0.44% hits; AID 588627;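 active = calcium response B-score plate-corrected fluorescence ratio at least 3 library SD, with starting fluorescence B-score inside 5 SD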
Target sequence (Q96LB2 whole entry, looked up): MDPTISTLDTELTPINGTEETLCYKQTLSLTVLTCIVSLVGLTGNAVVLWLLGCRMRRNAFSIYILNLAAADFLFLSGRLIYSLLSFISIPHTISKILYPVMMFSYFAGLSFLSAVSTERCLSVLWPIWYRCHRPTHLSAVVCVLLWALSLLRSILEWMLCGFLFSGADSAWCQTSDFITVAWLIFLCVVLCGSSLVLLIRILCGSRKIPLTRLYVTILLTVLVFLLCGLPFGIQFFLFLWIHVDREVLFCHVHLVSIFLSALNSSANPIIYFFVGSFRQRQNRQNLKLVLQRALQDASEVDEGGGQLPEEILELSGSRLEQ
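Assay system: stable human MrgX1 HEK293 cell line. Quantity: 15,000 cells per well. Schedule: cells plated overnight, dye loaded 0.5 h 37 °C, 0.5 h room temperature. Detection: Fluo-4 NW calcium-flux fluorescence, kinetic read. Read-out basis: peak-minus-minimum fluorescence over baseline, converted to B scores. Control set: positive and negative control wells on each plate.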
MrgX1 PAM = human MrgX1 positive allosteric modulation, primary screen; B-score at 10 µM; Q96LB2; 310,000 compounds, 0.63% hits; AID 588675; MrgX1-HEK293, Fluo-4 calcium flux, FDSS; active compounds read high;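 active = plate-corrected calcium response at least 3 library SD above typical, normal starting fluorescence, not activating the receptor alone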;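 also: compound read alongside a low EC10 to EC30 dose of BAM8-22 agonist; peak minus trough fluorescence over baseline measured at the second addition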
RGS4 act = RGS4 potentiation or activation; HEK293 M3R/inducible RGS4, carbachol calcium flux Fluo4; active compounds read low; B-score at 10 µM; AID 463111; 310,000 compounds, 0.92% hits;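 active = B-score of the integrated calcium signal more than 4 SD below the library mean, with starting fluorescence not abnormally high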;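 also: negative B-score means reduced calcium response which marks RGS4 activation or potentiation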
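test system = HEK293 cells with stable M3R and inducible RGS4 | schedule = recording 10 s baseline at 1 Hz, 100 s post-agonist | technique = Fluo4-AM (2 µM) calcium-flux fluorescence, kinetic read | measure = Agonist-evoked peak-minus-minimum fluorescence over baseline, integrated ratio, B score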
MrgX1 antag = antagonists of human MrgX1 receptor. 310,000 compounds, 1.3% hits. Q96LB2. MRGX1-HEK293 calcium flux, Fluo-4, BAM8-22 antagonism; active compounds read low. B-score at 10 µM;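 active = calcium-response B-score plate-corrected more than 3 library SD below zero, starting fluorescence within 5 deviations, no agonist response on first addition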;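 also: peak minus trough fluorescence over baseline after final BAM8-22 challenge near maximal dose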
MrgX1 allo conf = reconfirmed allosteric activator of human MrgX1 receptor. shares compounds with MrgX1 PAM. MrgX1-HEK293, Fluo-4 calcium fluorescence, FDSS. activation (ratio percentage), % at 10 µM. 1,200 compounds, 13% hits;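 active = ratio at least 3 SD above the weak peptide control, stable starting fluorescence, no direct agonism earlier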;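 also: compound followed by low BAM8-22 agonist challenge near EC20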
HEK293 Ca flux = counter-screen for MrgX1 antagonists: effect in parental HEK293 cells; Fluo-4 calcium fluorescence, FDSS; 4,000 compounds, 2% hits; AID 624111; shares compounds with MrgX1 antag; fluorescence ratio F(max-min)/F0 at 10 µM;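 active = duplicate-averaged calcium fluorescence ratio at least three times the standard deviation of buffer wells, a nonspecific response in parental cells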
HEK293 Ca counter = MrgX1 allosteric activator counter-screen hit in parental HEK293 cells; shares compounds with MrgX1 antag; parental HEK293 calcium flux, Fluo-4 fluorescence ratio; active compounds read high; fluorescence ratio F(max-min)/F0 at 10 µM; 4,000 compounds, 0.4% hits; AID 624114;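 active = calcium fluorescence ratio, averaged over duplicates, at least 3 SD of the buffer-well ratio, meaning a nonspecific response in receptor-free cells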;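 also: untransfected parental HEK293 lacking MrgX1 used as counterscreen for MrgX1 allosteric activators; fluorescence change taken during the second addition on a kinetic imager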
HEK293 Ca cntr2 = MrgX1 activator counter-screen hit in parental HEK293 cells; shares compounds with MrgX1 antag; Fluo-4 calcium fluorescence (FDSS); active compounds read high; fluorescence ratio F(max-min)/F0 at 10 µM; 4,000 compounds, 8.7% hits; AID 624115;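 active = calcium fluorescence ratio at least three times the spread of buffer wells, meaning a non-specific response in parental cells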
* = called active by the depositor; i = inactive; . = not tested or not shown.

SMILES	RGS4 block	MrgX1 ag	MrgX1 PAM	RGS4 act	MrgX1 antag	MrgX1 allo conf	HEK293 Ca flux	HEK293 Ca counter	HEK293 Ca cntr2
COCc1cc(=O)[nH]c(/N=C(\N)Nc2ccccc2C)n1	i	i	21*	i	i	i	i	i	i
COc1ccc(NC(=O)c2cc3cccc(OC)c3oc2=Nc2ccc(C(=O)O)cc2)cc1OC	i	.	.	i	.	.	.	.	.
O=C(c1cccc(-c2ccc(O)cc2)c1)N1CCN(c2ccc(F)cc2)CC1	i	i	i	i	i	.	.	.	.
CN(C)C(=O)COc1ncnc2scc(-c3ccc(F)cc3)c12	i	i	8.2*	i	i	35%*	i	i	i
COc1cccc(-c2nn(-c3ccccc3)cc2CO)c1	i	i	12*	i	i	i	i	i	i
O=[N+]([O-])c1cccc(NNS(=O)(=O)c2ccccc2F)c1	i	i	i	i	i	.	.	.	.
CC(C)CCc1noc(CN(CC2CCC2)CC2CCCO2)n1 (stereo not drawn)	i	i	i	i	i	.	.	.	.
COc1ccc(-c2nsc3c(SCc4ccccc4)ncnc23)cc1	i	i	6.8*	i	i	i	i	i	i
CCCCCc1ccc(OCCC[n+]2ccccc2)c(CCCCC)c1	i	i	i	i	i	.	.	.	.
CCC1CCc2c([nH]c3ccccc3c2=O)O1 (stereo not drawn)	i	i	i	i	i	.	.	.	.
Cc1cccc(C)c1NC(=O)C1C2C=CC(C2)C1C(=O)O (stereo not drawn)	i	i	i	i	i	.	.	.	.
COC(=O)c1ccc(Oc2nc(C)cc(Oc3ccccc3)n2)cc1	i	i	19*	i	i	7.3%*	i	i	i
COc1ccc(N2CC(C(=O)OCC(=O)NCc3ccccc3)CC2=O)cc1 (stereo not drawn)	i	i	i	i	i	.	.	.	.
CCOc1ccc(-c2[nH]ncc2-c2ccc(OC)c(OC)c2)c(O)c1	.	i	18*	.	i	i	i	i	i
Cc1nn(C)cc1C1C2=C(CC(C)(C)CC2=O)N(c2ccccc2)C2=C1C(=O)CC(C)(C)C2	i	i	i	i	i	.	.	.	.
Cc1ccc2oc(C(=O)N3CCCCCC3)c(C)c2c1	i	i	6.5*	i	i	i	i	i	i
O=C(NNC(=S)Nc1ccc(Br)cc1Cl)c1ccncc1	i	i	i	i	i	.	.	.	.
Cc1cccc(/C=C2/Sc3ccc(C(=O)N4CCOCC4)cc3NC2=O)c1	i	i	23*	i	i	i	i	i	i
Cc1[nH]n(-c2ccccc2)c(=O)c1C=Nc1ccc(S(N)(=O)=O)cc1	i	i	i	i	i	.	.	.	.
O=C1C2CC=C(Cl)CC2C(=O)N1CCCCCCN1C(=O)C2CC=C(Cl)CC2C1=O (stereo not drawn)	i	i	6.5*	i	i	i	i	i	i
Cc1ccc(/C=C2\C(=O)ON=C2c2ccccc2)o1	i	i	i	i	i	.	.	.	.
Cc1nc(Nc2ccccc2)sc1C(=O)Nc1ccccc1	i	i	i	i	i	.	.	.	.
Cc1nc2ccccc2cc1OCc1ccccc1	i	i	6.6*	i	i	i	i	i	i
Cc1ccc(NC2=NC(c3ccccc3)n3c(nc(C)cc3=O)N2)c(C)c1 (stereo not drawn)	i	i	122*	i	i	i	i	i	i
Cc1cc2c(N3CCCCC3C)ncnc2s1 (stereo not drawn)	i	i	7.1*	i	i	i	i	i	i
SMILES	RGS4 block	MrgX1 ag	MrgX1 PAM	RGS4 act	MrgX1 antag	MrgX1 allo conf	HEK293 Ca flux	HEK293 Ca counter	HEK293 Ca cntr2
COC(=O)c1ccc(OCCCCN2CC(C)OC(C)C2)cc1 (stereo not drawn)	i	i	10*	i	i	i	i	i	i
CCNC(=O)OCC12CC3CC(CC(C3)C1)C2	i	i	9.8*	i	i	i	i	i	i
CC(C)Sc1nc(N)nc(-c2cccs2)c1C#N	i	i	9.1*	i	i	i	i	i	i
COc1cc(C(=O)Nc2ccccc2C(=O)NCc2cccnc2)cc(OC)c1OC	i	i	8.9*	i	i	i	i	i	i
Cc1ccc(-c2csc(N/N=C/c3ccco3)n2)cc1	i	i	i	i	i	.	.	.	.
O=C(O)c1ccccc1NCc1cccs1	i	i	i	i	i	.	.	.	.
CS(=O)(=O)N(Cc1cc2ccccc2[nH]c1=O)C1CCCCC1	i	i	6.8*	i	i	i	i	i	i
Fc1cccc2sc(Nc3nnc(-c4ccco4)o3)nc12	i	i	12*	i	i	i	i	i	i
CC(=O)OCC1=C(C(=O)O)N2C(=O)C(NC(=O)c3ccc(F)cc3)C2SC1 (stereo not drawn)	i	i	i	i	i	.	.	.	.
Clc1ccc(-c2nnnn2-c2ccc(Cl)cc2)cc1	i	i	11*	i	i	i	i	i	i
CC(=O)NC(Cc1ccccc1F)C(=O)NC1CCN(C(=O)Nc2ccc(C)cc2)CC1 (stereo not drawn)	i	i	i	i	i	.	.	.	.
CC(C)(C)c1cc(N)n2nc(C(C)(C)C)cc2n1	i	i	7.7*	i	i	i	i	i	i
Cc1ccc(Oc2ccc(Cl)cc2N)cc1	i	i	6.8*	i	i	i	i	i	i
COc1cccc(C(=O)COc2cccc(NC(=O)c3ccco3)c2)c1	i	i	6.6*	i	i	i	i	i	i
COc1cc(-c2nc3ccccn3c2NCc2ccccc2)ccc1SC1CCCCC1	i	i	i	i	i	.	.	.	.
